Results collected from several papers.
Lines come from different studies, so protocols differ.
Medium: plasma

SMILES	test system	setting	bioavailability [%]
O=C(Nc1cc(F)c(F)c(F)c1)c1ccc(F)c(S(=O)(=O)NCc2cccc(B(O)O)c2)c1	male Sprague-Dawley rat	oral, 20 mg/kg	2.85
CCOC(=O)[C@@]12C[C@@H]1[C@@H](n1ccc3c(NC)nc(C#Cc4ccc(Cl)s4)nc31)[C@H](O)[C@@H]2O	male Sprague-Dawley rat	oral, 5 mg/kg	92
Cn1cc(-c2cc(N3CCCCS3(=O)=O)ccc2Oc2ccc(F)cc2F)c2c(F)c[nH]c2c1=O	Sprague-Dawley rat	oral, 3 mg/kg	20 to 30
COc1c(C#N)ccnc1N1C2CCC1CN(C(=O)c1cccnc1-n1cccn1)C2	rat	oral, 30 mg/kg	8.5
Cl.Clc1ccc2c(c1)nc(N1CCNCC1)n2Cc1ccccc1	rat	oral, 5 mg/kg	42
CN1CCC(COc2cnc(-c3cccc(Cn4nc(-c5cccc(C#N)c5)ccc4=O)c3)nc2)CC1	male Sprague-Dawley rat	oral, 20 mg/kg	56
Cc1c(-c2ccccc2)cccc1N1C(=O)c2cc(CN[C@H](C(=O)O)C(C)O)c(OCc3cccc(C#N)c3)cc2C1=O (some centres unmarked)	Sprague-Dawley rat	oral, 50 mg/kg	0.31
Oc1c(-n2ccnc2)cnn1-c1cc(N2CCCCC2)ncn1	rat	oral, 30 mg/kg	39
N#Cc1ccc(-c2ccc(C[C@@H](C#N)NC(=O)[C@@H]3CCCCN3)cc2)cc1	Sprague-Dawley rat	oral, 3 mg/kg	80
C#Cc1cnc2nc(O)n(C(CC)CC)c2n1	Sprague-Dawley rat	oral, 1 mg/kg	> 90
N#C[C@]1(CO)O[C@@H](n2cnc3c(=O)[nH]c(N)nc32)C[C@@H]1O	male Sprague-Dawley rat	oral, 1 mg/kg	~70
Oc1c(Br)cc(Cl)c2cccnc12	Sprague-Dawley rat	oral, 20 mg/kg	39
CNC(=O)c1cccc(-c2ccc(O[C@H]3O[C@H](CO)[C@@H](O)[C@H](O)[C@@H]3O)c(C)c2)c1	male Sprague-Dawley rat	oral, 10 mg/kg, single dose	1.34
C=CC(=O)Nc1cc(Nc2nccc(Nc3cc(Cl)c(F)cc3C(C)(C)O)n2)c(OC)cc1N1CC[C@@H](N(C)C)C1	Wistar rat	oral, 3 mg/kg	39.6
Oc1c(-n2ccnn2)cnn1-c1cc(N2CCOCC2)ncn1	male rat	oral, 5 mg/kg	34
N#Cc1ccc(Nc2nc(N)cc(Oc3c(F)cc(-c4ccc(C#N)cc4)cc3F)n2)cc1	Sprague-Dawley rat	oral, 5 mg/kg	6.51
CC[C@H](C)[C@H](NC(=O)[C@H](Cc1ccccc1)NC(=O)[C@H](CCC(=O)O)NC(=O)[C@H](CCCNC(=N)N)NC(=O)[C@H](C)NC(=O)[C@H](C)NC(=O)[C@H](CCC(N)=O)NC(=O)[C@H](CCC(=O)O)NC(=O)[C@H](CCC(=O)O)NC(=O)[C@H](CC(C)C)NC(=O)[C@H](Cc1ccc(O)cc1)NC(=O)[C@H](CO)NC(=O)[C@H](CO)NC(=O)[C@@H](NC(=O)[C@H](CC(=O)O)NC(=O)[C@H](CO)NC(=O)[C@@H](NC(=O)[C@H](Cc1ccccc1)NC(=O)[C@@H](NC(=O)CNC(=O)[C@H](CCC(=O)O)NC(=O)[C@H](C)NC(=O)CCc1c[nH]cn1)[C@@H](C)O)[C@@H](C)O)C(C)C)C(=O)N[C@@H](C)C(=O)N[C@@H](Cc1c[nH]c2ccccc12)C(=O)N[C@@H](CC(C)C)C(=O)N[C@H](C(=O)N[C@@H](CCCNC(=N)N)C(=O)NCC(=O)N[C@@H](CCCNC(=N)N)C(=O)N[C@@H](CCCCNC(=O)COCCOCCNC(=O)COCCOCCNC(=O)CC[C@H](NC(=O)CCCCCCCCCCCCCCCCC(=O)O)C(=O)O)C(=O)O)C(C)C	rat	subcutaneous, 20 nmol/kg	38.7
